Screens (PubChem)
A selection: hits, their analogues and other compounds. The true share with any hit is near 3.8%.
MPTP block: permeability transition pore inhibition. 360,000 tested, 1.4% active. AID 602449. isolated mouse mitochondria, Ca2+ swelling absorbance, 30 min. inhibition, % at 10 µM;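 active means inhibition of 50% or more, scaled per plate between neutral and stimulator controls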;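 further: 0% = DMSO wells given calcium and 100% = 1 mM EGTA wells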
B2AR ag: agonists of human beta-2 adrenergic receptor inducing internalization; P07550; Am2.2-beta2AR cells, FAP receptor internalization, flow cytometry; response, % (concentration not given with the values); 340,000 tested, 0.43% active; AID 504454;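 active means response above a set limit, near 3 SD of response in nonfluorescent compounds, cut at about 42% in these data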
Target sequence (P07550 whole entry, looked up): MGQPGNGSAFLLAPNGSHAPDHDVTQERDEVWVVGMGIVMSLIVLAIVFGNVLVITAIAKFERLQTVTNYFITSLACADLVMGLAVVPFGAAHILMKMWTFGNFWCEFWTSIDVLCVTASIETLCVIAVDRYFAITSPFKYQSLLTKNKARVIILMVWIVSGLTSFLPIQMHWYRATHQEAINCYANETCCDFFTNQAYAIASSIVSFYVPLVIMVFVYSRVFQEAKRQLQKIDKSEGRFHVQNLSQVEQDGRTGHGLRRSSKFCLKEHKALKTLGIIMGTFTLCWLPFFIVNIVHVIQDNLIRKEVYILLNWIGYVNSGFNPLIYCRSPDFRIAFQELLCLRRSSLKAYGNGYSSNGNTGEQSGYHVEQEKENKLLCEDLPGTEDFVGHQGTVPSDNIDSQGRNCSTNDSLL
Granule exo inh: lytic granule exocytosis inhibition. TALL-104 LAMP-1 surface exposure, flow cytometry; cells stimulated with thapsigargin and PMA. inhibition, % at 10 µM. 360,000 tested, 0.66% active;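 active means inhibition above about 55%, limit read from the data; inconclusive means no clear call, values can overlap the other calls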
V-ATPase pH: alters yeast V-ATPase proton transport | S. cerevisiae, pHLuorin cytosolic pH fluorescence | response, % at 10 µM | 350,000 tested, 0.37% active | AID 504577; in the data active means response mostly above about 7.3%, no sharp cut-off; inactive means mostly below about 5.4%; further: actives read high
rCAG binder: molecules binding r(CAG) RNA repeats; 370,000 tested, 1.3% active; AID 651821; r(CAG) RNA repeat, TO-PRO-1 dye displacement fluorescence; inhibition, % at 3 µM;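 active means inhibition above the plate cutoff, the mean of all test compounds on that plate plus 3 SD, cut at about 35% in these data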;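 further: 0% = DMSO alone and 100% = 100 µM mitoxantrone as full dye displacement; higher means more dye released from RNA so lower well fluorescence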
T cell modulator: T cell immune modulators affecting CD8 T cell-vesicle binding; 2C CD8+ T cell-vesicle binding, flow cytometry; active compounds read low; response (vesicle binding), % at 7 µM; 330,000 tested, 0.068% active;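 active means response, share of CD8 T cells binding vesicles, and their 90th percentile fluorescence all below set limits, cut at about 80% in these data, passing the limit was not always enough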;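 further: values below 100% mean blocked vesicle binding to the CD8+ T cells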
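Test system: purified 2C TCR transgenic mouse naive CD8+ T cells. Probe or stimulus: QL9-peptide-loaded Drosophila micro-vesicles bearing Ld, ICAM-1 and B7-1. Incubation: binding step 1.5 h, 37 °C, antibody labelling 20 min, ice. Measured by: flow cytometry of vesicle-bound cells.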
MPTP counter: Rhodamine 123 counter-screen of mitochondrial pore hits; shares compounds with MPTP block; isolated mitochondria, membrane potential, Rhodamine 123 fluorescence; inhibition, % at 10 µM; 5,000 tested, 78% active; AID 624504; in the data active means inhibition above about 22%;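 further: 0% = DMSO vehicle and 100% = positive control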
MPTP abs DR: MPTP inhibition, dose response swelling confirmation | shares compounds with MPTP block | isolated mitochondria swelling, absorbance | IC50, µM | 780 tested, 58% active; in the data active means IC50 below about 20 µM
MPTP counter DR: active in counter-screen for permeability transition pore inhibitors; shares compounds with MPTP block; isolated mitochondria counterscreen, fluorescence read-out; 780 tested, 49% active; AID 651564; IC50, µM; in the data active means IC50 below about 80 µM
* marks the source's active call; other numbers are inactive results; i = inactive; ? = inconclusive; · = no result given.

SMILES	MPTP block	B2AR ag	Granule exo inh	V-ATPase pH	rCAG binder	T cell modulator	MPTP counter	others
COc1ccc(CN2C(=O)CS/C2=N/N=C/c2cccs2)cc1	82*	-8	2	-1	-5	862	62*
O=C(COC(=O)C1(c2ccc(F)cc2)CCCC1)NCc1ccco1	90*	-1	0	-5	0	327	3	MPTP abs DR=i;MPTP counter DR=61*
COc1ccc(N(CC(=O)NCCSc2ccccc2)S(=O)(=O)c2ccccc2)c(OC)c1	0	14	-2	0	1	335	·
CCc1nnc(NS(=O)(=O)c2ccc(NC(=O)/C=C/C(=O)O)cc2)s1	-1	-4	-5	1	7	298	·
COc1ccc(C(CNC(=O)c2ccc(-c3ccccc3)cc2)N(C)C)cc1OC (configuration not stated)	80*	12	-6	1	2	181	-11	MPTP abs DR=19*;MPTP counter DR=>80
COc1ccc(-c2noc(C3CCCN(C(=O)N[C@@H]4C[C@H]4c4ccccc4)C3)n2)cc1 (some centres not stated)	·	·	·	·	1	·	·
COc1ccc(N2C(=O)c3n[nH]c(C)c3C2c2ccccc2)cc1 (configuration not stated)	·	·	·	·	3	·	·
COc1ccc(/C=N/n2c(-c3ccc(C)cc3)n[nH]c2=S)cc1OC	3	17	0	-1	12	367	·
CCC(=O)Nc1cccc(C(=O)/C=C/c2cccs2)c1	2	2	-11	0	6	238	·
O=C1CCC2(CCCCC2)N1CCCO	·	·	·	·	1	·	·
COc1ccc2[nH]c(CN3CCC(CO)(CCOc4ccccc4)CC3)c(C)c2c1	66*	18	20	3	-6	314	-16	MPTP abs DR=5.8*;MPTP counter DR=>80
CC(=O)N1c2ccccc2C(C)=NCC1C(=O)NC1CCCCC1 (configuration not stated)	·	·	·	·	-1	·	·
CCOC(=O)c1c(-c2ccc(C)o2)csc1NC(=S)NC(=O)c1cccs1	4	7	13	-1	12	211	·
Cc1nn(C)c(C(=O)NCc2ccc(Cl)cc2)c1Cl	93*	-5	-3	2	-5	474	86*
O=C(N/N=C/c1ccc(Cl)c([N+](=O)[O-])c1)c1cc(-c2ccccc2)nc2ccccc12	68*	6	4	0	4	82	75*
O=C(Nc1cc(-c2ccccc2)nn1C1CCCCC1)c1ccc(Cl)cc1	64*	1	0	1	11	330	97*
COC(=O)C1=C(C)N(C)C(=NCc2ccc3c(c2)OCO3)NC1c1ccc(F)cc1 (configuration not stated)	·	·	·	·	9	·	·
COc1ccc2c(c1)CCCN2C(=O)C1CCCN(S(=O)(=O)c2ccc(C(C)(C)C)cc2)C1 (configuration not stated)	·	·	·	·	8	·	·
Cc1cc(N2CCCCC2)nc(NCc2ccccc2)n1	55*	-9	3	9	7	340	88*
O=C(Nc1ccc(Br)cc1)c1ccc(F)c(S(=O)(=O)NCc2cccs2)c1	97*	7	3	1	12	226	94*
Cc1c(NC(=O)C2CCCN(S(=O)(=O)c3cccc4ccccc34)C2)c(=O)n(-c2ccccc2)n1C (configuration not stated)	·	·	·	·	4	·	·
NC(=O)c1c(N)[nH]c(C(=O)c2ccccc2)c1-c1ccccc1	·	·	·	·	4	·	·
Cc1nc2ccc(NC(=O)c3ccc(Cl)c(S(=O)(=O)N(C)c4ccccc4)c3)cc2s1	74*	31	18	-8	10	138	69*
CC1(C)SC(=S)N(NC(=O)Nc2ccccc2)C1N(O)C(=O)Nc1cccc2ccccc12 (configuration not stated)	72*	9	-6	-2	7	144	69*
COc1ccc([N+](=O)[O-])cc1NC(=S)NC(NC(=O)Cc1ccc(OC)c(OC)c1)C(Cl)(Cl)Cl (configuration not stated)	66*	-2	25	4	23	107	51*
O=C(Nc1cccc(Cl)c1)c1ccc(NCCCN2CCOCC2)c([N+](=O)[O-])c1	-6	11	10	-2	6	159	·
